RBBP9 inh – inhibitors of human serine hydrolase RBBP9; O75884; recombinant RBBP9, FP-Rh probe fluorescence polarization; inhibition, % at 7.94 µM; hit rate 0.2% among 220,000;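 active means inhibition above the campaign mean of all tested compounds plus 3 SD, cut at about 14% in these data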;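 further: plate controls were DMSO wells with RBBP9 for no effect and wells lacking RBBP9 protein for full effect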
Target sequence (O75884 whole entry, looked up): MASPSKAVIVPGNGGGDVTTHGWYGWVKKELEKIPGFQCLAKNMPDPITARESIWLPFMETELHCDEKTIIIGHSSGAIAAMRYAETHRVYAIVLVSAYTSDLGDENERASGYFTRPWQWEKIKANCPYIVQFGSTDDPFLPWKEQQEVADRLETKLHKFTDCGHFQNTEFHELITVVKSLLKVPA
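Test system: recombinant human RBBP9. Quantity: 2.5 µM RBBP9 dispensing solution, before mixing. Detection: FP readout at 525/598 nm. Reagent: Serine-hydrolase probe FP-Rh, 375 nM pre-mixing. Measure: % inhibition. Control set: DMSO-treated enzyme wells and wells lacking RBBP9. Buffer or medium: Tris-NaCl-Pluronic buffer, pH 8.0. Times: preincubation 30 min plus labeling 45 min at 25 °C.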
Wee1 stabilizer – inhibitors of human Wee1 degradation; P30291; hit rate 1.2% among 220,000; reporter increase, % at 5 µM; HeLa Luc-Wee1K328M stability, luciferase luminescence; 100% = proteasome inhibitor MG132 effect;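 active means activation above the mean of all tested compounds plus 3 SD, set per screening run, cut at about 8.8% in these data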;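 further: cells exposed to compound for 20 h before luminescence read; 0% = DMSO alone and 100% = MG132 at 30 µM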
14-3-3 Bad inh – disrupts binding of bovine 14-3-3 zeta to phospho-Bad peptide; hit rate 0.71% among 220,000; P63103; inhibition, % at 21.7 µM; TR-FRET 14-3-3zeta/Dy647-pBad peptide displacement, 1 h;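 active means inhibition above about 70%, limit read from the data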;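 further: 0% = full 14-3-3 plus peptide FRET controls and 100% = background without 14-3-3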
Target sequence (P63103 whole entry, looked up): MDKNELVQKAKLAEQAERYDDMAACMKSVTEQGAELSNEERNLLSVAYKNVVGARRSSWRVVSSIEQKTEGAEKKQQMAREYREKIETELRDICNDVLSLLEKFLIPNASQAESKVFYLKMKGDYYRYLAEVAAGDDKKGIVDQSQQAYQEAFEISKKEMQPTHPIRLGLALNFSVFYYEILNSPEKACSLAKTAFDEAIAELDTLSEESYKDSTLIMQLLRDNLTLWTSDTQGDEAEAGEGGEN
eIF4E-4G inh – inhibitors of eIF4E and eIF4G interaction in translation initiation; TR-FRET eIF4E-eIF4GI(517-606) binding, 2 h; inhibition, % at 21.7 µM; P63073+Q04637; hit rate 0.37% among 220,000;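 further: 0% = full FRET control wells and 100% = background wells lacking eIF4GI fragment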
p47phox inh – p47phox (human) inhibition; P14598; p47phox/p22phox peptide binding, fluorescence polarization, 2 h; inhibition, % at 24.7 µM; hit rate 0.53% among 220,000; AID 1274;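 further: 0% = p47phox with labelled peptide and 100% = labelled peptide alone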
Starred values were filed as active, the others as inactive; / = not tested or not shown; [ ] = another dose, or the depositor's remark. Compounds with a hit are over-represented: about 2.8% of the library has one in this group of screens.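 How the source made its calls, unless noted: active means inhibition above about 30% (limit read from the data); inactive means the rest.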

SMILES	RBBP9 inh	Wee1 stabilizer	14-3-3 Bad inh	eIF4E-4G inh	p47phox inh
COc1ccc(OC)c(-c2cc(C(=O)Nc3ccc(F)cc3F)no2)c1	0	-1	88*	-5	24
CCOC(=O)N1CCC(NC(=O)c2cccn3c(=O)c4cc(Br)ccc4nc23)CC1	0	-2	24	8	19
CCNc1nc(NCC)n2c(SC(C(=O)Nc3cc(Cl)cc(Cl)c3)c3ccccc3)nnc2n1 (stereo unspecified)	4	0	-2	-1	-6
COc1ccc(NS(=O)(=O)c2cc(NC(=O)c3ccc(C)s3)ccc2N2CCOCC2)cc1	-16	-2	-2	2	-38
C/C(CC(=O)N1CCCC1)=N\NC(=O)c1cc2ccccc2cc1O	0	12*	-13	2	4
Cc1cc(C)cc(Nc2nc3c(S(=O)(=O)c4ccccc4)nnn3c3ccccc23)c1	-9	4	23	10	34*
COC(=O)c1ccc(/C=N/NC(=O)c2ccccc2Cl)cc1	3	1	8	16	-12
N#C/C(=C\c1cc(Cl)c(OCc2ccc(Cl)cc2)c(Cl)c1)C(N)=O	-4	3	4	3	-6
O=C(CCCNC(=O)/C(=C/c1ccccc1F)NC(=O)c1ccccc1)OCc1ccccc1	2	2	5	2	2
CC1=C(C)CC(C(=O)Nc2cccc([N+](=O)[O-])c2)C(C(=O)O)C1 (stereo unspecified)	-13	1	-7	-5	-5
CCC(c1nnnn1Cc1ccc(OC)cc1)N(CCCO)Cc1cc2cc3c(cc2[nH]c1=O)OCO3 (stereo unspecified)	-5	9.2*	-7	6	-5
C=CCS(=O)(=O)N1CCC(CCOc2ccccc2)(C(=O)OCC)CC1	-10	4	-6	-1	2
CCN(CC)CC(=O)Nc1ccccc1SCC(=O)Nc1ccsc1C(=O)OC	10	0	-5	9	-8
COC(=O)c1c(C)c2c(C)cc3ccccn3c-2c1C(=O)OC	4	1	1	-15	6
Cc1cc(Cl)ccc1Oc1cccc(C(=O)/C(C#N)=C/N(C)C)c1	-1	4	6	7	-19
CS(=O)(=O)N(Cc1ccc(C(=O)NN=C2CCCCCC2)cc1)c1ccccc1	2	1	9	-1	-2
O=C1Nc2ccccc2SC(c2ccccc2)C1O (stereo unspecified)	-9	4	40	36*	-21
Oc1ccccc1Nc1ncnc2c1oc1ccccc12	-13	0	73*	1	2
CCN(CC)S(=O)(=O)c1ccc(NC(=O)c2cccc3c2C(=O)N(CCOC)C3)cc1	-5	-2	84*[fluorescence artefact?]	8	-4
CCCOc1ccc(/C(O)=C2\C(=O)C(=O)N(CCCOC)C23C(=O)N(C)c2ccccc23)cc1 (stereo unspecified)	-5	1	70*	14	1
CC(c1ccc(F)cc1)n1cc(C(=O)NCCN(C)C)nn1 (stereo unspecified)	-3	-1	-14	-4	-1
CC(C)COc1ccc(C(=O)Nc2ccc(SC(F)F)cc2)cc1	-4	0	-10	-3	-12
Cc1ccc(N(C)S(=O)(=O)c2ccc(C)cc2)cc1	-2	6	-1	5	-18
COCCn1c(SCC#N)nnc1-c1ccccc1O	-3	0	4	-1	-6
CCOc1cc(C2NC(=O)NC(C)=C2C(=O)OCc2ccccc2)ccc1O (stereo unspecified)	-4	-1	-6	-8	2
SMILES	RBBP9 inh	Wee1 stabilizer	14-3-3 Bad inh	eIF4E-4G inh	p47phox inh
Cc1cc(=O)oc2cc(OCC(=O)Nc3cccc(S(=O)(=O)N(C)C)c3)ccc12	-9	9.6*	25	-1	31*
COc1ccc(CN2CCN(C(=O)CC(C)C)CC2)cc1OC	-2	0	74*	18	-3
CCOC(=O)CSc1nnc(CSc2nc(C)cc(C)n2)n1Cc1ccco1	-7	0	11	136*[fluorescence artefact?]	1
CC(C)(C)C(=O)COC(=O)c1cc(-c2cccnc2)nc2ccccc12	8	0	2	3	-14
O=c1/c(=C/c2ccc([N+](=O)[O-])cc2)sc2n1CCCN=2	-4	0	80*	0	-4
COc1ccc(C(=O)C2CCCN(Cc3cccn3-c3ccc(Cl)cn3)C2)c(OC)c1 (stereo unspecified)	-6	1	-12	2	0
N=C(N)SCc1nc2ccccc2c(=O)n1-c1ccccc1Cl	-3	-1	18	3	-6
Cc1nc2ccc(NC(=O)N3CCOCC3)cc2s1	2	10*	20	4	-3
COc1ccccc1-c1cc(C(=O)N2CCCc3ccccc32)no1	-2	9.8*	-14	-2	-4
CCc1nc(N2CCN(C(=O)c3ccco3)CC2)c2oc3ccccc3c2n1	5	-1	77*	2	11
COc1ccc(N(CC(=O)Nc2cccc(SC)c2)S(C)(=O)=O)cc1	1	9.2*	-10	7	-13
Cc1ccc(NC2=C/C(=N/S(=O)(=O)c3cccs3)c3ccccc3C2=O)cc1C	-3	4	-4	4	36*
O=C(Nc1cccc(C(F)(F)F)c1)c1cccnc1N1CCN(CCO)CC1	-1	2	-7	-3	-4
N=c1n(Cc2ccccc2)c2ccccc2n1CC(O)COc1ccc(Cl)cc1Cl (stereo unspecified)	-2	1	6	11	48*
COCCNC(=O)c1ccccc1NC(=O)COc1ccccc1	14	0	8	1	-6
N#Cc1c(-c2ccc(Cl)cc2)ccn2nc(C3CCCCC3)nc12	-1	4	10	-8	-11
CCOC(=O)c1sc2nccc(OC)c2c1N=CN(C)C	-3	-1	-5	4	-19
Cc1ccc(-c2nnc(-c3cccc(NC(=O)c4cccs4)c3)o2)cc1	-11	-2	21	0	-16
CC(=O)Oc1ccc2c(c1)OC(c1ccccc1)CC21CC(C)(C)NC(=S)N1 (stereo unspecified)	-9	-2	4	39*	-10
COc1ccc(S(=O)(=O)N(c2onc(C)c2Cl)S(=O)(=O)c2ccc(OC)c(OC)c2)cc1OC	-3	-1	78*	-2	-7
Cc1ccc(N2CC(C(=O)Nc3nccs3)CC2=O)cc1Cl (stereo unspecified)	0	-1	6	-13	-12
CCn1ncc(Br)c1C(=O)Nc1ccccc1OC	0	4	-9	3	2
CCN1CCN(Cc2ccc(NC(=O)c3ccc(C)c(NC(=O)c4ccc5n[nH]nc5c4)c3)cc2C(F)(F)F)CC1	/	/	-5	-2	-9
COc1ccc2cc(OC)c(C(=O)N3CCOCC3)cc2c1	-4	-2	-2	-1	37*
COc1cccc(-c2c(C#N)c(SC)nc3cc(C)nn23)c1	-12	-2	0	-2	-8
SMILES	RBBP9 inh	Wee1 stabilizer	14-3-3 Bad inh	eIF4E-4G inh	p47phox inh
O=C(Cc1ccc(F)cc1)N(c1ccc(F)cc1)C1C=CS(=O)(=O)C1 (stereo unspecified)	-2	1	10	2	35*
CCOC(=O)C[n+]1c(C)sc2ccc(OC)cc21	-18	1	80*	-5	0
CC(=O)C1=C(c2ccccc2)OC(N)=C(C#N)C1c1ccc(O)cc1 (stereo unspecified)	-8	-1	-15	51*[fluorescence artefact?]	18
CCCNC(=S)N1CCC(NC(=O)C2CCCCC2)CC1	-7	10*	-3	-2	-12
C=CCn1c(C(CCCC)CC(C)O)n[nH]c1=S (stereo unspecified)	-7	0	14	2	1
c1ccc(-c2cc(-c3nnc4n3N=C(c3ccc5ccccc5c3)CS4)[nH]n2)cc1	-18	2	29	3	45*

High-throughput results (PubChem BioAssay)
